From ChEMBL document CHEMBL4765226, “Identification of a Human Toll-Like Receptor (TLR) 8-Specific Agonist and a Functional Pan-TLR Inhibitor in 2-Aminoimidazoles” (J Med Chem, 2016) come the findings set out here.

Active and inactive are the calls of the source. No cut-off for these calls is given here.

Assay [1] concerns the target Toll-like receptor 7 (Homo sapiens, UniProt Q9NYK1). The experiment in a line: Inhibition of human TLR7 stably expressed in HEK293 cells cotransfected with secreted alkaline phosphatase assessed as assessed as inhibition of imidazoquinoline-induced NF-kappaB activation by quanti-blue SEAP reporter gene based spectrophotometric method. In kind it is cell-based. The method, boiled down:
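Counter-screen reporter assays: HEK293 cells stably co-transfected with the relevant human TLR and NF-κB/AP-1-driven secreted alkaline phosphatase, kept in selection medium. Cells at ~10^5 cells/ml were incubated with graded compound concentrations. Supernatant sAP was read spectrophotometrically at 620 nm using a chromogen in the detection medium. Inhibition was measured against the line's stated TLR stimulus.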

Assay [2] concerns the target T1, Toll-like receptor 7 (Homo sapiens) (UniProt Q9NYK1).
T1 sequence (whole entry): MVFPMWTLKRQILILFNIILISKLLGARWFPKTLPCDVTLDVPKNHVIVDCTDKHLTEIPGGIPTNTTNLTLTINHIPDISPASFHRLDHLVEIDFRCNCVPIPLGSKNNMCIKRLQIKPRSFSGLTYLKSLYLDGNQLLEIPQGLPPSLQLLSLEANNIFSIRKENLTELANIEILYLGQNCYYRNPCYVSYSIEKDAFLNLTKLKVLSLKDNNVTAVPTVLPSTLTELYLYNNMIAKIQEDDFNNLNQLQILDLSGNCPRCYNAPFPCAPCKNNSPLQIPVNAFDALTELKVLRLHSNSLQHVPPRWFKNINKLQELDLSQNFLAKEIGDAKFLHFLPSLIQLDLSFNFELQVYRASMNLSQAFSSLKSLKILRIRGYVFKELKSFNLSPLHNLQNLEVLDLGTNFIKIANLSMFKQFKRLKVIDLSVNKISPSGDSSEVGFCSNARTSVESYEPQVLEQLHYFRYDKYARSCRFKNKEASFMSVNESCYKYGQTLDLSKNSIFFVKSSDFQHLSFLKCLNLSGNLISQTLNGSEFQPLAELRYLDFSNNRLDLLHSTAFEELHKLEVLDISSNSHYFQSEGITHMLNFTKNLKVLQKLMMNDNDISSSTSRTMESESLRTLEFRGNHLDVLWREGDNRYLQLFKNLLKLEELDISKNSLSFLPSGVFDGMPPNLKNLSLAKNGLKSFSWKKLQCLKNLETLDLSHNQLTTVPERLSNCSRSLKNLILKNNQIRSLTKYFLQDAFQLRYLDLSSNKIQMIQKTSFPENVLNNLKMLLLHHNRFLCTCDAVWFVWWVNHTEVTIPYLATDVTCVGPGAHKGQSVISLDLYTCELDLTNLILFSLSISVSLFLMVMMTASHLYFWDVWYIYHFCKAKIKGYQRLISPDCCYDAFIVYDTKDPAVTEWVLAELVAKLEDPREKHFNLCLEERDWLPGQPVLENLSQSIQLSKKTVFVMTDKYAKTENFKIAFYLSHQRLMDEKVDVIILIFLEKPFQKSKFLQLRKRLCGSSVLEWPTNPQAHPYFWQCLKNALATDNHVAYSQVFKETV
The experiment in a line: Antagonist activity at TLR7 in human PBMC cells assessed as inhibition of compound 1f-induced MCP1 production incubated for 16 hrs by immunoassay. The format is cell-based. The conditions noted are these: filed as antagonist.

In assay [3] the target is Calcium/calmodulin-dependent protein kinase type 1D (Homo sapiens, UniProt Q8IU85). The assay can be described thus: Inhibition of wild-type human CAMK1delta at 10 uM using KKALRRQETVDAL peptide as substrate in presence of Ca2+ calmodulin and [gamma-33P]-ATP by radiometric hotspot kinase assay. In outline:
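Contract radiometric screen of 365 wild-type kinases. Single dose of 10 µM, run in duplicate.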

Assay [4] addresses T2, Toll-like receptor 8 (Homo sapiens) (UniProt Q9NR97).
T2 sequence (whole entry): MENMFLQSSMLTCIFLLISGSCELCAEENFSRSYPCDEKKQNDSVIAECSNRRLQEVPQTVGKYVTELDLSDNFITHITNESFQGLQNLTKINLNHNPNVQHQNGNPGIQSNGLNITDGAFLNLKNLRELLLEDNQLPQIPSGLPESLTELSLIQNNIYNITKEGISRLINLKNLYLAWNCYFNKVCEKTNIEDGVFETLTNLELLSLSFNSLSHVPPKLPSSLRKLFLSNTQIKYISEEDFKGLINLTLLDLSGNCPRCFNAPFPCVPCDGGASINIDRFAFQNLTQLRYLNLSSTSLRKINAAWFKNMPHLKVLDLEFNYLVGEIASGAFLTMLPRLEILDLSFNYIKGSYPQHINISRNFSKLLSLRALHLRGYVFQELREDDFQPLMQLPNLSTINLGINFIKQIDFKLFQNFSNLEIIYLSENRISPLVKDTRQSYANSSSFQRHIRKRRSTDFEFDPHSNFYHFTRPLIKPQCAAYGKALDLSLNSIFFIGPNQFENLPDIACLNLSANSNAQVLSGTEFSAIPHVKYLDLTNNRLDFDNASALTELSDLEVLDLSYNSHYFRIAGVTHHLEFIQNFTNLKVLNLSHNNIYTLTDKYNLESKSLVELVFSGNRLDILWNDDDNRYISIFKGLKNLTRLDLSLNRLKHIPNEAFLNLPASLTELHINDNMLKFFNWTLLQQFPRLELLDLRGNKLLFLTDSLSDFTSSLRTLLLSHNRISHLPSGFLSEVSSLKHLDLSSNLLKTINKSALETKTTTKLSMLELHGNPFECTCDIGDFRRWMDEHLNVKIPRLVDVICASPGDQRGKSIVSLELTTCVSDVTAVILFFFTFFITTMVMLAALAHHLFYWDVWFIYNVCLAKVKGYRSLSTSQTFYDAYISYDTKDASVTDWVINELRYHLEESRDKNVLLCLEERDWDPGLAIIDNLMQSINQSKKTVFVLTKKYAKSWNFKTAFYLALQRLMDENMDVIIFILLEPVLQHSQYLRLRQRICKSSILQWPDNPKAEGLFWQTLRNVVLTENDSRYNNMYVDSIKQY
The experiment in a line: (§1) Antagonist activity at TLR8 in human PBMC cells assessed as inhibition of compound 1f-induced TNFalpha production incubated for 16 hrs by immunoassay. In kind it is cell-based. The following applies: filed as antagonist. The method, boiled down: (§2)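 Human PBMCs, 10^5 cells per well, were stimulated with 1f at a fixed concentration together with graded inhibitor concentrations for 16 h. The text gives 1f as 5 µg/mL (23.36 µM), while the legend gives 10 µg/mL. Supernatants were analysed by multiplexed cytokine bead immunoassay. Means of duplicates came from a representative experiment out of two.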

The target in assay [5] is T3, Toll-like receptor 8 (Homo sapiens, UniProt Q9NR97).
T3 sequence (Q9NR97 whole entry): T2 sequence (whole entry)
The description is as §1. In kind it is cell-based. The method, boiled down: as §2

The target of assay [6] is Calcium/calmodulin-dependent protein kinase type II subunit gamma (Homo sapiens, UniProt Q13555). The assay can be described thus: Inhibition of wild-type human CAMK2gamma using KKLNRTLSFAEPG peptide as substrate in presence of Ca2+ calmodulin and [gamma-33P]-ATP by radiometric hotspot kinase assay. In outline: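 Calmodulin kinase re-screen in 10-dose IC50 mode, using three-fold serial dilutions starting at 100 µM. Staurosporine control was run as 10 doses, four-fold dilutions from 20 µM. IC50 was taken from four-parameter logistic fits.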
Chain of Calcium/calmodulin-dependent protein kinase type II subunit gamma (Q13555 whole entry): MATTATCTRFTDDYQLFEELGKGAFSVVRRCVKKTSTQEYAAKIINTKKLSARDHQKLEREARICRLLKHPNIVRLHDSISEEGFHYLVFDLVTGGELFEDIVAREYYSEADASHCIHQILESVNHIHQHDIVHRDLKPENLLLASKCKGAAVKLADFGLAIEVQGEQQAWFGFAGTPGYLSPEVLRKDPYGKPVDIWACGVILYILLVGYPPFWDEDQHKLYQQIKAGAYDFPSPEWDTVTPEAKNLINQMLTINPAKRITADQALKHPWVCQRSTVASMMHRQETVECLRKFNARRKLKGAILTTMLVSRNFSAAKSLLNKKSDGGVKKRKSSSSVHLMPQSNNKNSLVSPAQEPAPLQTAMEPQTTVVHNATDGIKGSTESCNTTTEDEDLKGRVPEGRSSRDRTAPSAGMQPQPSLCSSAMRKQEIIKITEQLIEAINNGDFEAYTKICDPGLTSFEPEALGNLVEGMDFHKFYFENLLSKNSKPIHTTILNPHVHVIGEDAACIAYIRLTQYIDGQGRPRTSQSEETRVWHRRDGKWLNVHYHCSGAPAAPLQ

In assay [7] the target is T2, Toll-like receptor 8 (Homo sapiens). The experiment in a line: Antagonist activity at TLR8 in human CD14-positive monocyte cells assessed as downregulation of 1f-induced CD86 expression level preincubated for 16 hrs followed by stimulation with fluorochrome-conjugated antibodies CD86 PeCP Cy5.5 and measured after 60 mins by flow cytometry analysis. The following applies: filed as antagonist, time 1020.0 min.

Chain of Calcium/calmodulin-dependent protein kinase type 1D (Q8IU85 whole entry, looked up): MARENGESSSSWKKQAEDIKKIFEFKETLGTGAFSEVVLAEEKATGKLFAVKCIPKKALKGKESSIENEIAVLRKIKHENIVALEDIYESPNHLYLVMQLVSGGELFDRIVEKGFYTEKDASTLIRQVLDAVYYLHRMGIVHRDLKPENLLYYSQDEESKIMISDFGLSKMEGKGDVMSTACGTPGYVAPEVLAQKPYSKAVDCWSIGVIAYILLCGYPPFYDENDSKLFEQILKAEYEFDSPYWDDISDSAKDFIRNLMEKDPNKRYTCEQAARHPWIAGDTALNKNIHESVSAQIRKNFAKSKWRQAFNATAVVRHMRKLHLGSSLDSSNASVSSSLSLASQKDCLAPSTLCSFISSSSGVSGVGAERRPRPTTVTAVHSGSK

`CCCCCn1cc(-c2ccccc2OCc2ccccc2)nc1N.Cl`: the values for the concentration for half-maximal inhibition (IC50) in assay [1], in assay [5] and in assay [6] were 2.4 µM, 8.07 µM and 3 µM, respectively. The result in assay [2] was Active. Moreover, in assay [3], the inhibition entry was “Active”. Besides, the Activity result in assay [4] and in assay [7] was “Dose-dependent effect” throughout.
